# Key:
# [1] = target: T1, 3-hydroxy-3-methylglutaryl-coenzyme A reductase (Rattus norvegicus, UniProt P51639); assay: The compound was tested in vitro for inhibition of rat hepatic HMG-CoA reductase.; format: functional; conditions: read-out: I50
# T1 sequence (P51639 whole entry): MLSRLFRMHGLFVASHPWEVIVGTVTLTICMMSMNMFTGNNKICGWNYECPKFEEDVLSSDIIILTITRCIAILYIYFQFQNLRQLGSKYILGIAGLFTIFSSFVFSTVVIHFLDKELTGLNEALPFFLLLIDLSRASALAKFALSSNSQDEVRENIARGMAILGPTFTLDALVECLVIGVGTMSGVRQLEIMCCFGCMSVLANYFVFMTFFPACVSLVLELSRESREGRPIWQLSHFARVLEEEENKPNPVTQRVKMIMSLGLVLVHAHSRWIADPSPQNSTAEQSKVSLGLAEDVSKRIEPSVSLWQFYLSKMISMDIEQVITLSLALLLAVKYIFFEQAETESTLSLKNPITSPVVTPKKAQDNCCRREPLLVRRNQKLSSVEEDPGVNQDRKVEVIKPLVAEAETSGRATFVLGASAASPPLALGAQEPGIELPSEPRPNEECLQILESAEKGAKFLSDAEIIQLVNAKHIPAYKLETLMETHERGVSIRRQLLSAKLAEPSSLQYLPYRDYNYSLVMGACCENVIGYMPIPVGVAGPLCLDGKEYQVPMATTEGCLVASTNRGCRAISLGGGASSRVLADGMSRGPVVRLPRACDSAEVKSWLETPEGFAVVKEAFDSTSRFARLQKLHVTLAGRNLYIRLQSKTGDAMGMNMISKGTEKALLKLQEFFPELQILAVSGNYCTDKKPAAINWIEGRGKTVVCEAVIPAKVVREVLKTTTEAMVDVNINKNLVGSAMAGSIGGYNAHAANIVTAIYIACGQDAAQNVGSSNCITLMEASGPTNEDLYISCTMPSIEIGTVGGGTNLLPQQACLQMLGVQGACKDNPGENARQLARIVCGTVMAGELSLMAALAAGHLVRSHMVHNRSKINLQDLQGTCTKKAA
# Summary of the method: (§1)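 Enzyme source: hepatic microsomes from cholestyramine-fed Sprague-Dawley rats. Final assay conditions: 0.04 M potassium phosphate pH 7.2, KCl, sucrose, EDTA, 10 mM DTT, 1% DMSO, 50-200 µg microsomal protein. Microsomes were preincubated with 2.7 mM NADPH for 15 min at 37 °C, then with compound for 15 min. 100 µM 14C-[D,L]-HMG-CoA was then added for 20 min at 37 °C. Read-out: 14C-mevalonate, corrected by 3H-mevalonate recovery. I50 taken from composite dose-response regressions, 2-5 experiments.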
# [2] = target: T1, 3-hydroxy-3-methylglutaryl-coenzyme A reductase; assay: In vitro for inhibition of rat HMG-CoA reductase.; conditions: read-out: I50; summary of the method: as §1
# [3] = organism: Rattus norvegicus; assay: The compound was tested for inhibition of Cholesterol synthesis from [14C]- Acetate in hepatocytes of rats.; format: functional; conditions: Hepatocyte, read-out: I 50
# Summary of the method: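 Rat hepatocytes were freshly isolated by collagenase perfusion, 70-90% viable. Cells were suspended at 5 × 10^6 per 2.0 mL in Tris pH 7.4 incubation medium with cofactors; DMSO was ≤1.0% final. Incubation was with [14C]acetate (2 µCi/mL) for 2.0 h at 37 °C. Lipids were extracted by Bligh-Dyer and the percent of label in the cholesterol peak was compared with controls. I50 from composite curves of two or more studies.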
# [4] = It is the ratio of I50 fibroblasts to that of I50 hepatocytes.; format: functional, Hepatocyte
# Summary of the method: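 Selectivity is the ratio of I50 in human skin fibroblasts to I50 in freshly isolated rat hepatocytes. Each I50 came from [14C]acetate incorporation into cholesterol, measured as percent inhibition versus controls from composite dose-response data.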
# [5] = tested on: Rattus norvegicus; assay: The compound was tested in vivo for inhibition of Cholesterol Biosynthesis from [14C]- acetate in rat after peroral administration.; format: functional; conditions: po
# [6] = organism: Homo sapiens; assay: The compound was tested for inhibition of Cholesterol synthesis from [14C]- Acetate in human skin fibroblasts; format: functional; conditions: read-out: I 50
# Summary of the method: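 Human skin fibroblasts (passage 7-27) were plated at 5 × 10^5 cells/well and cultured 18 h. Sterol synthesis was induced by 24 h in serum-free MEM with 1.0% fatty acid-free BSA. Cells were preincubated with compound for 30 min (DMSO ≤1.0%), then given sodium [1-14C]acetate at 2.0 µCi/mL for 4 h. Label in the extracted cholesterol peak was compared with controls. I50 from composite curves of ≥2 experiments.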
Structure (SMILES),IC50 [2],other results
Cc1nc(-c2ccccc2)c(C)c(-c2ccc(F)cc2)c1COP(=O)(O)C[C@H](O)CC(=O)O,,IC50 [1]: 1300 nM
Cc1c(-c2ccccc2)nc(C(C)C)c(CCP(=O)(O)C[C@H](O)CC(=O)O)c1-c1ccc(F)cc1,9.2 nM,
CCc1nc(-c2ccccc2)c(C)c(-c2ccc(F)cc2)c1CCP(=O)(O)C[C@H](O)CC(=O)O,79.8 nM,
CC(C)c1cc(-c2ccccc2)nc(-c2ccc(F)cc2)c1C#CP(=O)(O)C[C@H](O)CC(=O)O,420 nM,
CC(C)c1nc(-c2cccc3c2OCO3)cc(-c2ccc(F)cc2)c1C#CP(=O)(O)C[C@H](O)CC(=O)O,84.6 nM,
CC(C)c1nc(C(c2ccccc2)c2ccccc2)cc(-c2ccc(F)cc2)c1C#CP(=O)(O)C[C@H](O)CC(=O)O,14.9 nM,
CC(C)c1nc2c(c(-c3ccc(F)cc3)c1/C=C/P(=O)(O)C[C@H](O)CC(=O)O)CCCc1ccccc1-2,1.3 nM,
CC(C)c1nc2c(c(-c3ccc(F)cc3)c1C#CP(=O)(O)C[C@H](O)CC(=O)O)Cc1ccccc1-2,75.6 nM,
CC(C)c1nc2c(c(-c3ccc(F)cc3)c1CCP(=O)(O)C[C@H](O)CC(=O)O)CCCc1ccccc1-2,18.6 nM,
CC(C)c1nc(-c2ccccc2)c(F)c(-c2ccc(F)cc2)c1C#CP(=O)(O)C[C@H](O)CC(=O)O,44.9 nM,
Cc1c(-c2ccccc2)nc(C2CC2)c(C#CP(=O)(O)C[C@H](O)CC(=O)O)c1-c1ccc(F)cc1,4.6 nM,
CC(C)c1nc2c(c(-c3ccc(F)cc3)c1C#CP(=O)(O)C[C@H](O)CC(=O)O)CCc1ccccc1-2,52.5 nM,
CC(C)c1nc(C(C)(C)C)cc(-c2ccc(F)cc2)c1COP(=O)(O)C[C@H](O)CC(=O)O,,IC50 [1]: 1.4 nM
CC(C)c1nc(C(C)(C)C)cc(-c2ccc(F)cc2)c1CCP(=O)(O)C[C@H](O)CC(=O)O,17.2 nM,
CCc1nc(-c2ccccc2)c(C)c(-c2ccc(F)cc2)c1C#CP(=O)(O)C[C@H](O)CC(=O)O,110 nM,
Cc1nc(-c2ccccc2)c(C)c(-c2ccc(F)cc2)c1CCP(=O)(O)C[C@H](O)CC(=O)O,235 nM,
CC(C)c1nc(C(C)(C)C)cc(-c2ccc(F)cc2)c1/C=C/P(=O)(O)C[C@H](O)CC(=O)O,3.2 nM,
CC(C)c1nc(-c2cc(F)c(F)c(F)c2F)cc(-c2ccc(F)cc2)c1C#CP(=O)(O)C[C@H](O)CC(=O)O,8.9 nM,
Cc1c(-c2ccccc2)nc(C2CC2)c(/C=C/P(=O)(O)C[C@H](O)CC(=O)O)c1-c1ccc(F)cc1,2.5 nM,
CC(C)c1nc(-c2ccccc2)cc(-c2ccc(F)cc2)c1CCP(=O)(O)C[C@H](O)CC(=O)O,181 nM,
Cc1cc(F)ccc1-c1cc(-c2ccccc2)nc(C(C)C)c1CCP(=O)(O)C[C@H](O)CC(=O)O,115 nM,
CC(C)c1nc(C23CC4CC(CC(C4)C2)C3)cc(-c2ccc(F)cc2)c1C#CP(=O)(O)C[C@H](O)CC(=O)O,43.8 nM,
CC(C)c1nc(-c2cccc3ccccc23)cc(-c2ccc(F)cc2)c1C#CP(=O)(O)C[C@H](O)CC(=O)O,28.7 nM,
CCc1c(-c2ccccc2)nc(C(C)C)c(C#CP(=O)([O-])C[C@H](O)CC(=O)[O-])c1-c1ccc(F)cc1.[Na+].[Na+],5.6 nM,IC50 [3]: 519 nM; Selectivity [4]: 13; ED50 [5]: 4.5 mg/kg; IC50 [6]: 6750 nM
CCc1nc(-c2ccccc2)c(C)c(-c2ccc(F)cc2)c1COP(=O)(O)C[C@H](O)CC(=O)O,,IC50 [1]: 19.4 nM
CC(C)c1nc(-c2ccccc2)c(-c2ccccc2)c(-c2ccc(F)cc2)c1C#CP(=O)(O)C[C@H](O)CC(=O)O,15.6 nM,

Structure (SMILES),IC50 [2],other results
CCc1c(-c2ccccc2)nc(C(C)C)c(CCP(=O)(O)C[C@H](O)CC(=O)O)c1-c1ccc(F)cc1,19.1 nM,
Cc1nc(-c2ccccc2)c(C)c(-c2ccc(F)cc2)c1C#CP(=O)(O)C[C@H](O)CC(=O)O,1300 nM,
CC(C)c1nc(-c2ccccc2Cc2ccccc2)cc(-c2ccc(F)cc2)c1C#CP(=O)(O)C[C@H](O)CC(=O)O,62.6 nM,
Cc1cc(F)ccc1-c1cc(-c2ccccc2)nc(C(C)C)c1/C=C/P(=O)(O)C[C@H](O)CC(=O)O,3.9 nM,
Cc1cc(F)ccc1-c1cc(-c2ccccc2)nc(C(C)C)c1C#CP(=O)(O)C[C@H](O)CC(=O)O,156 nM,
CC(C)c1nc(-c2ccccc2)c(C(C)C)c(-c2ccc(F)cc2)c1C#CP(=O)(O)C[C@H](O)CC(=O)O,9.8 nM,
O=C(O)C[C@@H](O)CP(=O)(O)OCc1c(-c2ccc(F)cc2)cc(-c2ccccc2)nc1C1CC1,,IC50 [1]: 29 nM
Cc1c(-c2ccccc2)nc(C(C)C)c(COP(=O)(O)C[C@H](O)CC(=O)O)c1-c1ccc(F)cc1,,IC50 [1]: 5.1 nM
Cc1cc(-c2cc(-c3ccccc3)nc(C(C)C)c2C#CP(=O)(O)C[C@H](O)CC(=O)O)ccc1F,22 nM,
Cc1c(-c2ccccc2)nc(C2CC2)c(COP(=O)(O)C[C@H](O)CC(=O)O)c1-c1ccc(F)cc1,,IC50 [1]: 1.3 nM
CC(C)c1nc(-c2ccccc2)cc(-c2ccc(F)cc2)c1COP(=O)(O)C[C@H](O)CC(=O)O,,IC50 [1]: 12.7 nM
CC(C)c1cc(-c2ccc(F)cc2)c(C#CP(=O)(O)C[C@H](O)CC(=O)O)c(C(C)C)n1,80.9 nM,
CC(C)c1cc(-c2ccccc2)nc(-c2ccc(F)cc2)c1/C=C/P(=O)(O)C[C@H](O)CC(=O)O,45.3 nM,
CC(C)(C)c1nc(-c2ccccc2)cc(-c2ccc(F)cc2)c1C#CP(=O)(O)C[C@H](O)CC(=O)O,68.4 nM,
O=C(O)C[C@@H](O)CP(=O)(O)C#Cc1c(-c2ccc(F)cc2)cc(-c2ccccc2)nc1C1CC1,90.9 nM,
CC(C)c1nc(C2CC2)cc(-c2ccc(F)cc2)c1C#CP(=O)(O)C[C@H](O)CC(=O)O,4.2 nM,
CCc1c(-c2ccccc2)nc(C(C)C)c(COP(=O)(O)C[C@H](O)CC(=O)O)c1-c1ccc(F)cc1,,IC50 [1]: 2.5 nM
CCc1nc(-c2ccccc2)c(C)c(-c2ccc(F)cc2)c1/C=C/P(=O)(O)C[C@H](O)CC(=O)O,4.7 nM,
Cc1ccccc1-c1cc(-c2ccc(F)cc2)c(C#CP(=O)(O)C[C@H](O)CC(=O)O)c(C(C)C)n1,32.6 nM,
Cc1cc(-c2ccc(F)cc2)c(C#CP(=O)(O)C[C@H](O)CC(=O)O)c(C(C)C)n1,231 nM,
CC(C)c1nc2c(c(-c3ccc(F)cc3)c1COP(=O)(O)C[C@H](O)CC(=O)O)CCCc1ccccc1-2,,IC50 [1]: 1.2 nM
CC(C)c1nc(C2CCCCC2)cc(-c2ccc(F)cc2)c1C#CP(=O)(O)C[C@H](O)CC(=O)O,48.4 nM,
CC(C)c1nc(-c2cccs2)cc(-c2ccc(F)cc2)c1C#CP(=O)(O)C[C@H](O)CC(=O)O,14.6 nM,
Cc1c(-c2ccccc2)nc(C2CC2)c(CCP(=O)(O)C[C@H](O)CC(=O)O)c1-c1ccc(F)cc1,9.2 nM,
CC(C)c1nc2c(c(-c3ccc(F)cc3)c1C#CP(=O)(O)C[C@H](O)CC(=O)O)CCCc1ccccc1-2,14.4 nM,

# Reference: ChEMBL document CHEMBL1125205, “Phosphorus-containing inhibitors of HMG-CoA reductase. 2. Synthesis and biological activities of a series of substituted pyridines containing a hydroxyphosphinyl moiety” (J Med Chem, 1991)
